# Assay results as given in ChEMBL document CHEMBL1139439, “Folate-synthesizing enzyme system as target for development of inhibitors and inhibitor combinations against Candida albicans-synthesis and biological activity of new 2,4-diaminopyrimidines and 4'-substituted 4-aminodiphenyl sulfones” (J Med Chem, 2004).
# What was measured:
# Candida albicans [1] = test: Inhibitory effect on Candida albicans YEM27 quad deletion Strain; type: functional
# Outline: (§1)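 MICs were determined by serial dilution in RPMI medium. MIC is the lowest concentration giving culture turbidity ≤20% of the control culture.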
# Candida albicans [2] = test: Inhibitory effect on Candida albicans YEM15 CDR1CDR2up Strain; type: functional; outline: as §1
# Candida albicans [3] = test: Inhibitory effect on Candida albicans YEM13 BENup Strain; type: functional; outline: as §1
# Dihydrofolate reductase [4] = target: T1, Dihydrofolate reductase (Candida albicans, UniProt P22906); test: Inhibitory activity against cell free dihydrofolate reductase (DHFR) from Candida albicans; conditions: read-out: I50
# T1 sequence (P22906 whole entry): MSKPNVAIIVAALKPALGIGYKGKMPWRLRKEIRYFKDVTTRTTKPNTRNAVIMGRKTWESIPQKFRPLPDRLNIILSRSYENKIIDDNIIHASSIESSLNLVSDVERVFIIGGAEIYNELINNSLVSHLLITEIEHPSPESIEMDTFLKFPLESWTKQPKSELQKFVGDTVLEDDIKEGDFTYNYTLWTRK
# Nakaseomyces glabratus [5] = test: Inhibitory effect on Candida glabrata YEM88 CgCDR1 CgCDR2up Strain; type: functional
# Outline: (§2)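 For C. glabrata strains, MICs were determined by serial dilution in RPMI medium and read after 48 h. MIC is the lowest concentration giving turbidity ≤20% of the control culture.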
# Nakaseomyces glabratus [6] = test: Inhibitory effect on Candida glabrata YEM216 pCDR1pCDR2pBEN YEM75 WT Strain; type: functional; outline: as §2
# Candida albicans [7] = test: Inhibitory effect on Candida albicans wild type YEM14 Strain; type: functional; outline: as §1
# Dihydrofolate reductase [8] = target: T2, Dihydrofolate reductase (Rattus norvegicus, UniProt Q920D2); test: (§3) Inhibitory activity against cell free dihydrofolate reductase (DHFR) from rat; conditions: read-out: I50
# T2 sequence (Q920D2 whole entry): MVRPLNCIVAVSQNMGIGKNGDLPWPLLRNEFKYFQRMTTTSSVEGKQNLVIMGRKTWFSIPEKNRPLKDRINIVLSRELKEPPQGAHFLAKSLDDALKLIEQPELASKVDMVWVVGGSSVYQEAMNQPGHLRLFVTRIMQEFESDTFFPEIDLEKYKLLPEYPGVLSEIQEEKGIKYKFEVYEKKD
# Candida albicans [9] = test: Inhibitory effect on Candida albicans YEM12 Strain; type: functional; outline: as §1
# Nakaseomyces glabratus [10] = test: IInhibitory effect on Candida glabrata YEM75 WT Strain; type: functional; outline: as §2
# Candida albicans [11] = test: Inhibitory effect on Candida albicans wild type YEM30 Strain; type: functional; outline: as §1
# Dihydrofolate reductase [12] = target: T2, Dihydrofolate reductase; test: as §3; conditions: read-out: I50; remark: listed apart in the source
# Outline: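 Commercially sourced rat DHFR was preincubated 5 min at 25 °C with 0.1 mM NADPH and varying inhibitor in 0.1 M Tris, pH 7.24. The reaction was started with 0.03 mM dihydrofolate and followed as the fall in absorbance at 340 nm over time. I50 was taken as the inhibitor concentration halving reaction velocity, fitted by nonlinear regression.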
# Nakaseomyces glabratus [13] = test: Inhibitory effect on Candida glabrata YEM75 WT Strain; type: functional; outline: as §2
SMILES,MIC (Candida albicans [1]) [µg/mL],MIC (Candida albicans [2]) [µg/mL],MIC (Candida albicans [3]) [µg/mL],IC50 (Dihydrofolate reductase [4]) [nM],MIC (Nakaseomyces glabratus [5]) [µg/mL],MIC (Nakaseomyces glabratus [6]) [µg/mL],MIC (Candida albicans [7]) [µg/mL],IC50 (Dihydrofolate reductase [8]) [nM],MIC (Candida albicans [9]) [µg/mL],MIC (Nakaseomyces glabratus [10]) [µg/mL],MIC (Candida albicans [11]) [µg/mL],IC50 (Dihydrofolate reductase [12]) [nM],MIC (Nakaseomyces glabratus [13]) [µg/mL]
COc1cc(Cc2cnc(N)nc2N)ccc1OCCNc1ccc(S(=O)(=O)c2ccc(N)cc2)cc1,> 64,> 64,> 64,340,> 64,> 64,> 64,7230,> 64,> 64,> 64,–,–
COc1cc(OC)cc(N2C3CCC2CC(c2cnc(N)nc2N)C3)c1 (configuration not stated),1,> 64,> 64,26,32,4,64,–,16,–,32,84,4
